From ChEMBL document CHEMBL5058577, “EUbOPEN Chemogenomics Library 2 (Multiplex)” (2022)

Test system: HEK-293T
Assay: Multiplex assay against HEK293T
Assay type: toxicity, cell-based
Conditions: human
Procedure, shortened: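 Imaging took place on a CQ1 microscope at 37°C and 5% CO2 once compound had been added to live cells stained at seeding with Hoechst33342, BioTracker Green Microtubule Cytoskeleton Dye, MitoTracker Red and Annexin V Alexa Fluor 680. CellPathfinder machine-learning gating classed cells as Hoechst high-intensity objects or normal cells, classed normal cells as having healthy, pyknosed or fragmented nuclei, and classed pyknosed cells as mitotic or apoptotic. Tubulin, mitochondrial-mass and membrane-permeability phenotypes are per cents of the healthy-nucleus cells.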

[1] = 12 h, 1 µM, compound concentration 1 uM, replicate 1
[2] = 12 h, 1 µM, compound concentration 1 uM, replicate 2
[3] = 12 h, 10 µM, compound concentration 10 uM, replicate 1
[4] = 12 h, 10 µM, compound concentration 10 uM, replicate 2
[5] = 24 h, 1 µM, compound concentration 1 uM, replicate 1
[6] = 24 h, 1 µM, compound concentration 1 uM, replicate 2
[7] = 24 h, 10 µM, compound concentration 10 uM, replicate 1
[8] = 24 h, 10 µM, compound concentration 10 uM, replicate 2
[9] = 48 h, 1 µM, compound concentration 1 uM, replicate 1
[10] = 48 h, 1 µM, compound concentration 1 uM, replicate 2
[11] = 48 h, 10 µM, compound concentration 10 uM, replicate 1
[12] = 48 h, 10 µM, compound concentration 10 uM, replicate 2

CCC(=O)OCC(=O)[C@@]1(OC(=O)CC)[C@@H](C)C[C@H]2[C@@H]3CCC4=CC(=O)C=C[C@]4(C)[C@@]3(Cl)[C@@H](O)C[C@@]21C [BECLOMETHASONE DIPROPIONATE]
Population Apoptotic (%) [1]: 43%
Population Fragmented Nuclei (%) [1]: 8%
Population Healthy Nuclei (%) [1]: 75%
Population Hoechst High Intensity Objects (%) [1]: 7%
Population Membrane Permeable-Phenotype (%) [1]: 0%
Population Mitochondria Different-Phenotype (%) [1]: 60%
Population Mitotic Cells (%) [1]: 56%
Population Normal (%) [1]: 92%
Population Pyknosed Nuclei (%) [1]: 15%
Population Tubulin-Different-Phenotype (%) [1]: 48%
Total Cell Count [1]: 388
Population Apoptotic (%) [2]: 47%
Population Fragmented Nuclei (%) [2]: 5%
Population Healthy Nuclei (%) [2]: 74%
Population Hoechst High Intensity Objects (%) [2]: 4%
Population Mitochondria Different-Phenotype (%) [2]: 75%
Population Mitotic Cells (%) [2]: 52%
Population Normal (%) [2]: 95%
Population Pyknosed Nuclei (%) [2]: 19%
Population Tubulin-Different-Phenotype (%) [2]: 42%
Total Cell Count [2]: 356
Population Apoptotic (%) [3]: 60%
Population Fragmented Nuclei (%) [3]: 8%
Population Healthy Nuclei (%) [3]: 66%
Population Hoechst High Intensity Objects (%) [3]: 14%
Population Membrane Permeable-Phenotype (%) [3]: 0%
Population Mitochondria Different-Phenotype (%) [3]: 87%
Population Mitotic Cells (%) [3]: 39%
Population Normal (%) [3]: 85%
Population Pyknosed Nuclei (%) [3]: 25%
Population Tubulin-Different-Phenotype (%) [3]: 65%
Total Cell Count [3]: 236
Population Apoptotic (%) [4]: 68%
Population Fragmented Nuclei (%) [4]: 6%
Population Hoechst High Intensity Objects (%) [4]: 16%
Population Mitochondria Different-Phenotype (%) [4]: 93%
Population Mitotic Cells (%) [4]: 31%
Population Normal (%) [4]: 83%
Population Pyknosed Nuclei (%) [4]: 27%
Population Tubulin-Different-Phenotype (%) [4]: 35%
Total Cell Count [4]: 252
Population Apoptotic (%) [5]: 32%
Population Fragmented Nuclei (%) [5]: 7%
Population Healthy Nuclei (%) [5]: 81%
Population Hoechst High Intensity Objects (%) [5]: 4%
Population Membrane Permeable-Phenotype (%) [5]: 0%
Population Mitochondria Different-Phenotype (%) [5]: 40%
Population Mitotic Cells (%) [5]: 67%
Population Normal (%) [5]: 95%
Population Pyknosed Nuclei (%) [5]: 11%
Population Tubulin-Different-Phenotype (%) [5]: 31%
Total Cell Count [5]: 507
Population Apoptotic (%) [6]: 43%
Population Hoechst High Intensity Objects (%) [6]: 5%
Population Mitochondria Different-Phenotype (%) [6]: 52%
Population Mitotic Cells (%) [6]: 56%
Population Normal (%) [6]: 94%
Population Tubulin-Different-Phenotype (%) [6]: 18%
Total Cell Count [6]: 446
Population Apoptotic (%) [7]: 56%
Population Fragmented Nuclei (%) [7]: 13%
Population Healthy Nuclei (%) [7]: 65%
Population Hoechst High Intensity Objects (%) [7]: 11%
Population Membrane Permeable-Phenotype (%) [7]: 0%
Population Mitochondria Different-Phenotype (%) [7]: 89%
Population Mitotic Cells (%) [7]: 44%
Population Normal (%) [7]: 88%
Population Pyknosed Nuclei (%) [7]: 21%
Population Tubulin-Different-Phenotype (%) [7]: 73%
Total Cell Count [7]: 270
Population Apoptotic (%) [8]: 62%
Population Fragmented Nuclei (%) [8]: 5%
Population Healthy Nuclei (%) [8]: 71%
Population Hoechst High Intensity Objects (%) [8]: 9%
Population Mitochondria Different-Phenotype (%) [8]: 97%
Population Mitotic Cells (%) [8]: 37%
Population Normal (%) [8]: 90%
Population Pyknosed Nuclei (%) [8]: 23%
Population Tubulin-Different-Phenotype (%) [8]: 43%
Total Cell Count [8]: 243
Population Apoptotic (%) [9]: 30%
Population Fragmented Nuclei (%) [9]: 11%
Population Healthy Nuclei (%) [9]: 78%
Population Hoechst High Intensity Objects (%) [9]: 4%
Population Membrane Permeable-Phenotype (%) [9]: 0%
Population Mitochondria Different-Phenotype (%) [9]: 28%
Population Mitotic Cells (%) [9]: 69%
Population Normal (%) [9]: 95%
Population Pyknosed Nuclei (%) [9]: 9%
Population Tubulin-Different-Phenotype (%) [9]: 18%
Total Cell Count [9]: 742
Population Apoptotic (%) [10]: 31%
Population Fragmented Nuclei (%) [10]: 12%
Population Healthy Nuclei (%) [10]: 79%
Population Hoechst High Intensity Objects (%) [10]: 3%
Population Mitochondria Different-Phenotype (%) [10]: 32%
Population Mitotic Cells (%) [10]: 68%
Population Normal (%) [10]: 96%
Population Pyknosed Nuclei (%) [10]: 8%
Population Tubulin-Different-Phenotype (%) [10]: 17%
Total Cell Count [10]: 655
Population Apoptotic (%) [11]: 67%
Population Fragmented Nuclei (%) [11]: 14%
Population Healthy Nuclei (%) [11]: 72%
Population Hoechst High Intensity Objects (%) [11]: 5%
Population Membrane Permeable-Phenotype (%) [11]: 0%
Population Mitochondria Different-Phenotype (%) [11]: 72%
Population Mitotic Cells (%) [11]: 32%
Population Normal (%) [11]: 94%
Population Pyknosed Nuclei (%) [11]: 13%
Population Tubulin-Different-Phenotype (%) [11]: 43%
Total Cell Count [11]: 347
Population Apoptotic (%) [12]: 65%
Population Fragmented Nuclei (%) [12]: 12%
Population Mitochondria Different-Phenotype (%) [12]: 90%
Population Mitotic Cells (%) [12]: 34%
Population Pyknosed Nuclei (%) [12]: 15%
Population Tubulin-Different-Phenotype (%) [12]: 62%
Total Cell Count [12]: 283
